Experimental data reported in ChEMBL document CHEMBL1275389, “In vivo characterization of a dual adenosine A2A/A1 receptor antagonist in animal models of Parkinson's disease” (J Med Chem, 2010).
pKi: −log10 of the molar value. Calls of active or inactive are those of the source. The rule behind the calls is not given here.

What was measured:
[1] = molecular target: Adenosine receptor A2a (Homo sapiens, UniProt P29274); experiment: Antagonist activity at adenosine A2A receptor; format: functional
[2] = molecular target: T1, Adenosine receptor A1 (Homo sapiens, UniProt P30542); experiment: Antagonist activity at adenosine A1 receptor; format: functional
T1 sequence (P30542 whole entry): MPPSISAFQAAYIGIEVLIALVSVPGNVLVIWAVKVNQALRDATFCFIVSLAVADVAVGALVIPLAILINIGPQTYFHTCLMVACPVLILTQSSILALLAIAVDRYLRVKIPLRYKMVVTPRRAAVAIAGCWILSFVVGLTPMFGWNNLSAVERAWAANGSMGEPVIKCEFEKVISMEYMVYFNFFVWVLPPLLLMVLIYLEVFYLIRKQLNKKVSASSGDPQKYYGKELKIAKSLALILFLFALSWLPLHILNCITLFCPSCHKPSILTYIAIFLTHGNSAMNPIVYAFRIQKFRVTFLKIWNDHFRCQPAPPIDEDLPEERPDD

[3] = Half life in BALB/c mouse at 10 mg/kg, po; format: ADME, organism-based; set-up: dose 10 mg/kg, route oral; conditions: in vivo
Summary of the method: (§1)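 Fasted male BALB/c mice received one oral dose of 10 mg/kg as a solution in 0.5% methylcellulose. For bioavailability, a separate iv dose of 2 mg/kg was given in 10% solutol. Discrete blood samples were taken by cardiac puncture from 3–4 animals per time point. Plasma was acetonitrile-precipitated and measured by LC-MS/MS (LOQ 0.7-2 ng/mL). Parameters came from noncompartmental analysis.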

[4] = Cmax in BALB/c mouse plasma at 10 mg/kg, po; format: ADME, organism-based; set-up: dose 10 mg/kg, route oral; summary of the method: as §1
[5] = Oral bioavailability in BALB/c mouse at 10 mg/kg; format: ADME, organism-based; conditions: in vivo; summary of the method: as §1
[6] = tested on: Mus musculus; experiment: Reversal of haloperidol-induced catalepsy in po dosed BALB/c mouse administered 30 mins after haloperidol challenge measured for 60 seconds after 1 hr; format: functional
Summary of the method: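 Fasted male BALB/c mice (18-23 g) received haloperidol 1 mg/kg sc (in 0.3% tartaric acid/0.9% saline). Test compound was given orally in 0.5% methylcellulose (0.01-10 mg/kg) 30 min later. L-DOPA 300 mg/kg plus carbidopa 75 mg/kg served as positive control. Groups were randomized and testing was blind. At 1 h, forepaws were placed on a bar 3.5 cm high and time on the bar was recorded (max 60 s). n = 9-11; Dunnett's test.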

[7] = Half life in Sprague-Dawley rat at 10 mg/kg, po; format: ADME, organism-based; set-up: dose 10 mg/kg, route oral; conditions: in vivo
Summary of the method: as §1, with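 “Sprague-Dawley rats” for “BALB/c mice”, “orbital sinus” for “cardiac”, “rats” for “animals”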

[8] = Cmax in Sprague-Dawley rat plasma at 10 mg/kg, po; format: ADME, organism-based; set-up: dose 10 mg/kg, route oral
Summary of the method: as §1, with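 “Sprague-Dawley rats” for “BALB/c mice”, “orbital sinus” for “cardiac”, “rats” for “animals”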

[9] = Oral bioavailability in Sprague-Dawley rat at 10 mg/kg; format: ADME, organism-based; conditions: in vivo
Summary of the method: as §1, with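 “Sprague-Dawley rats” for “BALB/c mice”, “orbital sinus” for “cardiac”, “rats” for “animals”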

[10] = Cmax in Sprague-Dawley rat brain at 10 mg/kg, po; format: ADME, organism-based; set-up: dose 10 mg/kg, route oral
Summary of the method: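 Tissue distribution study: fasted male Sprague-Dawley rats were given 10 mg/kg orally in 0.5% methylcellulose. Four rats per time point were euthanized to collect brain. Brains were weighed, homogenized in methanol, and the extract evaporated and reconstituted in mobile phase for LC-MS/MS.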

[11] = Half life in cynomolgus monkey at 10 mg/kg, po; format: ADME, organism-based, Macaca fascicularis; set-up: dose 10 mg/kg, route oral; conditions: in vivo
Summary of the method: (§2)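 Fasted male and female cynomolgus monkeys received one oral dose of 10 mg/kg as a solution in 0.5% methylcellulose. For bioavailability, a separate iv dose of 1 mg/kg was given in 10% solutol. Serial blood was drawn by venipuncture. Plasma was acetonitrile-precipitated and measured by LC-MS/MS (LOQ 0.7-2 ng/mL). Noncompartmental analysis was applied to individual plasma concentrations.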

[12] = Cmax in cynomolgus monkey plasma at 10 mg/kg, po; format: ADME, organism-based, Macaca fascicularis; set-up: dose 10 mg/kg, route oral; summary of the method: as §2
[13] = Oral bioavailability in cynomolgus monkey at 10 mg/kg; format: ADME, organism-based, Macaca fascicularis; conditions: in vivo; summary of the method: as §2
[14] = Ratio of drug level in brain to plasma in Sprague-Dawley rat at 10 mg/kg, po; format: ADME, organism-based; set-up: dose 10 mg/kg, route oral
Summary of the method: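 Fasted male Sprague-Dawley rats were given 10 mg/kg orally as a solution in 0.5% methylcellulose. At each time point four rats were euthanized for blood, plasma and brain. Brain was homogenized in methanol, and the extract was dried and reconstituted in mobile phase. Plasma was precipitated with acetonitrile. Both were quantified by LC-MS/MS.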

[15] = tested on: Mus musculus; experiment: Reversal of haloperidol-induced catalepsy in BALB/c mouse at 1 mg/kg, po administered 30 mins after haloperidol challenge measured for 60 seconds after 4 hrs; format: functional, organism-based; set-up: dose 1 mg/kg
Summary of the method: (§3)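 Fasted male BALB/c mice received haloperidol (1 mg/kg sc) and were then dosed orally with test compound (0, 1, 3 mg/kg in 0.5% methylcellulose), reference A2A antagonist (5 mg/kg) or vehicle. Bar catalepsy (max 60 s) was measured repeatedly at 15 min, 1 h, 2 h and 4 h after dosing. Mean ± SEM, n = 12; Dunnett's test.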

[16] = tested on: Mus musculus; experiment: Reversal of haloperidol-induced catalepsy in BALB/c mouse at 3 mg/kg, po administered 30 mins after haloperidol challenge measured for 60 seconds after 4 hrs; format: functional, organism-based; set-up: dose 3 mg/kg; summary of the method: as §3
[17] = tested on: Rattus norvegicus; experiment: Reversal of haloperidol-induced catalepsy in po dosed Sprague-Dawley rat administered 30 mins after haloperidol challenge measured for 180 seconds after 1 hr; format: functional
Summary of the method: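 Sprague-Dawley rats received haloperidol (1 mg/kg sc). Oral test compound (0.01-30.0 mg/kg), L-DOPA/carbidopa (200:50 mg/kg) or vehicle followed, as in the mouse protocol. Time to descend from the bar was recorded (max 180 s). Mean ± SEM, n = 10-16 rats per group.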

[18] = tested on: Rattus norvegicus; experiment: Reversal of haloperidol-induced catalepsy in Sprague-Dawley rat at 1 mg/kg, po administered 30 mins after haloperidol challenge measured for 180 seconds after 4 hrs; format: functional, organism-based; set-up: dose 1 mg/kg
Summary of the method: (§4)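 Haloperidol-treated rats (1 mg/kg sc) were dosed orally with test compound (0, 1, 10 mg/kg) or L-DOPA 200 mg/kg plus benserazide 50 mg/kg. Time to descend from the bar (max 180 s) was measured at 15 min, 1 h, 2 h and 4 h after dosing. n = 10 rats; Dunnett's test versus haloperidol + vehicle.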

[19] = tested on: Rattus norvegicus; experiment: Reversal of haloperidol-induced catalepsy in Sprague-Dawley rat at 10 mg/kg, po administered 30 mins after haloperidol challenge measured for 180 seconds after 4 hrs; format: functional, organism-based; set-up: dose 10 mg/kg; summary of the method: as §4
[20] = tested on: Mus musculus; experiment: Reversal of reserpine-induced akinesia in CF1 mouse at 1 mg/kg, po administered 18 hrs before reserpine challenge measured for 30 mins after 60 mins; format: functional, organism-based; set-up: dose 1 mg/kg; conditions: in the assay text read “18 hrs after reserpine challenge” for “18 hrs before reserpine challenge”
Summary of the method: (§5)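 Mice were pretreated with reserpine (0.6 mg/kg sc) 18 h before testing. They were dosed orally with test compound (0.10, 1.0, 10.0, 30.0 mg/kg) or vehicle. Locomotion was recorded 60 min after dosing as total distance traveled (cm) over a 30 min period. Mean ± SEM, n = 10-12 per group; Hochberg test versus reserpine + vehicle.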

[21] = tested on: Mus musculus; experiment: Reversal of reserpine-induced akinesia in CF1 mouse at 10 mg/kg, po administered 18 hrs before reserpine challenge measured for 30 mins after 60 mins; format: functional, organism-based; set-up: dose 10 mg/kg; conditions: in the assay text read “18 hrs after reserpine challenge” for “18 hrs before reserpine challenge”; summary of the method: as §5
[22] = tested on: Rattus norvegicus; experiment: Potentiation of L-dopa-induced rotational behavior in unilaterally 6-hydroxydopamine-lesioned po dosed Sprague-Dawley rat pretreated 30 mins before L-dopa challenge measured for 120 mins in presence of carbidopa; format: functional, organism-based
Summary of the method: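 6-OHDA (12 μg) was microinjected unilaterally into the medial forebrain bundle. Six weeks later rats got L-DOPA (10 mg/kg po, with carbidopa 2.5 mg/kg sc) alone or together with oral test compound (0.1, 1.0, 3.0, 10 mg/kg). Contralateral 360° turns were counted by an optical sensor during the 2 h before and after L-DOPA. Mean ± SEM, n = 16 rats; Tukey's test versus L-DOPA + vehicle.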

[23] = tested on: Rattus norvegicus; experiment: Inhibition of 6-hydroxydopamine-induced rotational behavior in Sprague-Dawley rat at 0.1 to 10 mg/kg, po measured for 120 mins; format: functional; conditions: 2 h, dose mg/kg 0.1-10, read-out: MED
Summary of the method: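 Rats received 6-OHDA (12 μg) unilaterally into the medial forebrain bundle. Six weeks later they were dosed orally with test compound alone (0.1, 1.0, 3.0, 10 mg/kg). Rotation was tracked by an optical sensor tethered to an automated system, with one count per 360° turn. Readout was mean ± SEM total contralateral rotations over 2 h, n = 16 per group.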

[24] = tested on: Callithrix jacchus; experiment: Inhibition of MPTP-induced motor disabilities in Callithrix jacchus at 10 mg/kg, po measured every 5 mins for 6 hrs; format: functional, organism-based; set-up: dose 10 mg/kg
Summary of the method: (§6)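 MPTP-treated marmosets were dosed orally with vehicle, L-DOPA (12 mg/kg) or test compound (0.1/0.3, 1.0, 10, 50 mg/kg). Parkinsonian motor disability was scored out to 6 h. Eight animals per group. Analysis used a Friedman nonparametric repeated-measures ANOVA with Dunn's test.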

[25] = tested on: Callithrix jacchus; experiment: Inhibition of MPTP-induced motor disabilities in Callithrix jacchus at 50 mg/kg, po measured every 5 mins for 6 hrs; format: functional, organism-based; set-up: dose 50 mg/kg; summary of the method: as §6
[26] = tested on: Callithrix jacchus; experiment: Inhibition of MPTP-induced motor disabilities in Callithrix jacchus at 1 mg/kg, po measured every 5 mins […]; format: functional, organism-based; set-up: dose 1 mg/kg; summary of the method: as §6
[27] = tested on: Mus musculus; experiment: Reversal of reserpine-induced akinesia in po dosed CF1 mouse administered 18 hrs after reserpine challenge measured for 30 mins after 60 mins; conditions: read-out: MED
[28] = tested on: Mus musculus; experiment: Reversal of reserpine-induced akinesia in CF1 mouse at 30 mg/kg, po administered 18 hrs after reserpine challenge measured for 30 mins after 60 mins
[29] = tested on: Callithrix jacchus; experiment: Inhibition of MPTP-induced motor disabilities in Callithrix jacchus at 12 mg/kg, po measured every 5 mins […]; format: functional, organism-based; set-up: dose 12 mg/kg; summary of the method: as §6
[30] = tested on: Callithrix jacchus; experiment: Toxicity in Callithrix jacchus assessed as induction of dyskinesia at 12 mg/kg, po measured for 10 mins every 30 mins […]; format: organism-based; set-up: dose 12 mg/kg, route oral; conditions: marmoset, in vivo
Summary of the method: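 MPTP-treated marmosets received vehicle, L-DOPA (12 mg/kg po) or oral test compound (0.1, 1.0, 10, 50 mg/kg). Dyskinesias (involuntary movements) were scored out to 4 h. Eight animals per group. Analysis used a Friedman test followed by Dunn's comparison.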

Sequence of Adenosine receptor A2a (P29274 whole entry): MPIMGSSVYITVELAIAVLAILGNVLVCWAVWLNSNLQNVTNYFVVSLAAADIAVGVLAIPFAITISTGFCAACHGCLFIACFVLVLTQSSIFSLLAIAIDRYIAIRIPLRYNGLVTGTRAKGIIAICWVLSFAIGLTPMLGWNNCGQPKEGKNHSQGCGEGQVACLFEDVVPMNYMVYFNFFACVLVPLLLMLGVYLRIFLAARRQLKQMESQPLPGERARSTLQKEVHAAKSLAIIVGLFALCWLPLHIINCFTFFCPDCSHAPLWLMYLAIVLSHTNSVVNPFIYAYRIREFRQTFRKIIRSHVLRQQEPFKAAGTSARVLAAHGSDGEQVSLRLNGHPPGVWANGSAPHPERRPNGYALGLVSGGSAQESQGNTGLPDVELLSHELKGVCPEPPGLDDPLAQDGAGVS

With Cl.Cl.Nc1nc(-c2ccccc2)c2c(n1)-c1cc(CN3CCCC3)ccc1C2=O the pKi [1] was 8.39, the pKi [2] was 7.77 and the half-life [3] was 0.8 h. The Cmax [4] was 655 nM, the bioavailability [5] was 100% and the Activity [6] was “Dose-dependent effect”. It also gave an ED50 ([6]; Mus musculus, BALB/c, po) of 0.17 mg/kg, a minimal effective dose ([6]; Mus musculus, BALB/c, po, read-out: MED) of 1 mg/kg and a half-life [7] of 1.6 h. It also gave a Cmax [8] of 1260 nM, a bioavailability [9] of 64% and a Cmax [10] of 3550 nM. For the same molecule, the half-life [11] was 3.2 h, the Cmax [12] was 626 nM and the bioavailability [13] was 39%. For the same molecule, the Kp [14] was 3, the Activity [15] was “Active” and the Activity [16] was “Active”. The Activity [17] was “Dose-dependent effect”, the ED50 [17] was 0.48 mg/kg and the minimal effective dose ([17]; read-out: MED) was 1 mg/kg. For the same molecule, the Activity [18] was “Active”, the Activity [19] was “Active” and the Activity [20] was “Active”. For the same molecule, the Activity [21] was “Active”, the Activity [22] was “Dose-dependent effect” and the minimal effective dose [23] was 1 mg/kg. For the same molecule, the Activity [24] was “Active”, the Activity [25] was “Active” and the Activity [26] was “Active”. The minimal effective dose [27] was 1 mg/kg and the Activity [28] was “Active”.

In the case of CCn1c(=O)c2c(nc(/C=C/c3ccc(OC)c(OC)c3)n2C)n(CC)c1=O [ISTRADEFYLLINE], the MRC [6] was 1 mg/kg, the ED50 ([6]; Mus musculus, BALB/c, po) was 0.14 mg/kg and the Activity [15] was “Active”. The Activity [16] was “Active”.

For N[C@@H](Cc1ccc(O)c(O)c1)C(=O)O [LEVODOPA], the inhibition [29] was “Active” and the Activity [30] was “Toxic”.
